# From PubChem
# Most compounds without a hit are left out; they make up all but 5.9% or so of the library.
# KDM4C inh: inhibitors of human demethylase GASC-1 KDM4C; Q9H3R0; GST-KDM4C 2-372, H3K9me3 peptide, LANCE TR-FRET; inhibition, % at 12.5 µM; hit rate 0.15% among 96,000; AID 720574;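 active = mean replicate inhibition above about 25%, with at least 55% of replicates also reaching it, limit read from the data, passing the limit was not always enough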
#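 Assay system: GST-GASC-1 enzyme fragment 2-372 | Amount: 10 nM enzyme | Medium: HEPES buffer, pH 7.5, plus ascorbate | Reagent: H3K9me3 peptide substrate, Fe(II), 2-oxoglutarate | Doses: Single-point compound screen | Incubation: 30 min demethylation and 1 h detection at room temperature | Measured by: LANCE TR-FRET, excitation 340 nm, emissions 618 and 671 nm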
# Pf Dd2 inh: P. falciparum Dd2 growth inhibition. SYBR Green, 72 h; active compounds read low. activity change, % at 10 µM. hit rate 2.3% among 94,000; in the data active = activity change below about -80%
# IDH1 R132H inh: inhibitors of human IDH1 R132H; hit rate 0.18% among 70,000; O75874; inhibition, % at 10 µM; IDH1 R132H reductase, diaphorase/resazurin fluorescence, 60 min; in the data active = inhibition above about 34%;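 note: 0% = DMSO and 100% = no enzyme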
# Target sequence (O75874 whole entry R132H): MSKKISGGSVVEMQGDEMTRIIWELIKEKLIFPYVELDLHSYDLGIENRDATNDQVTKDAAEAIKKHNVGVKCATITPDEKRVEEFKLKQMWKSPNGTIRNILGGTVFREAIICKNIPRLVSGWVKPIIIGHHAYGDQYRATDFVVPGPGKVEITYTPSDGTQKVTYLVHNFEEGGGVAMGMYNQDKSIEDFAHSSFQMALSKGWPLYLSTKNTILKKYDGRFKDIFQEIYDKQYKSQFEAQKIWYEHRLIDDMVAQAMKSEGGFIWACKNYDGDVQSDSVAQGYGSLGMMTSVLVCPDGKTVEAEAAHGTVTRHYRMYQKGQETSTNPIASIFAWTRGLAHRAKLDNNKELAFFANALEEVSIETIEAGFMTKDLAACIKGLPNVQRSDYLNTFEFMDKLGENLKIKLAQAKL
# Tcruzi prolif: blocks T. cruzi growth in NIH3T3 culture. T. cruzi beta-gal in NIH3T3, GalScreen luminescence, 90 h. inhibition, % at 8.34 µM. hit rate 5.9% among 77,000;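 active = mean inhibition above about 93%, with at least 55% of replicates each passing it, limit read from the data, passing the limit was not always enough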
# Numbers without * were called inactive; x = no result shown.
SMILES,KDM4C inh,Pf Dd2 inh,IDH1 R132H inh,Tcruzi prolif
COc1cccc(S(=O)(=O)N2CCCCN3[C@@H](CO)[C@@H](c4ccc(C#CC5CC5)cc4)[C@@H]3C2)c1,-1.2,-66.8,x,53.3
CC(/C=C/C(=O)NO)=C\c1ccccc1OC[C@@H]1[C@H]2C[C@H]3c4[nH]c5ccccc5c4CCN3C[C@@H]2CC[C@@H]1O,x,x,73.9*,x
CC(C(=O)Nc1ccc(Oc2ccccc2)cc1)N1c2cccc3cccc(c23)S1(=O)=O (stereo not given),x,x,-0.1,x
O=C(NO)c1cccc(C(=O)N/N=C/c2ccccc2Br)c1,x,x,-0.6,x
COc1ccc2c3c(n(C)c2c1)[C@@H](CO)N(C(=O)Nc1ccc(F)cc1)CC31CCN(Cc2cccnc2)CC1,1.4,-89.0*,x,x
C[C@@H]1CN([C@@H](C)CO)C(=O)c2c(c3ccccc3n2C)-c2ccccc2CO[C@H]1CN(C)Cc1cccc(C(=O)Nc2ccccc2N)c1,3.0,-89.3*,x,x
O=C(Nc1cc(F)ccc1F)N1CCCCN2[C@H](C1)[C@H](c1ccc(-c3ccncc3)cc1)[C@@H]2CO,0.1,-0.2,x,84.5
CCOC(=O)c1sc(NC(=O)c2cc3ncc(Br)cn3n2)c(C(=O)OCC)c1C,x,x,0.1,x
CCS(=O)(=O)N1CCC2(CC1)CN(S(=O)(=O)c1ccc(C)cc1)[C@@H](CO)c1[nH]c3cc(OC)ccc3c12,-3.6,-89.5*,x,x
Cc1ccc(S(=O)(=O)N[C@H]2CC[C@H](CCNC(=O)C3CCCCC3)O[C@H]2CO)cc1,71.6*,5.3,66.9*,2.6
CC1CCC2(OC1)OC1CC3C4CC=C5C[C@@H](O)CC(O)[C@]5(C)C4CC[C@]3(C)C1C2C (stereo not given in full),x,x,-0.4,x
C[C@@H]1CN([C@@H](C)CO)C(=O)c2cc(NC(=O)c3ccccc3)ccc2O[C@@H](C)CCCCO[C@@H]1CN(C)S(=O)(=O)c1ccc(F)cc1,x,-81.5*,x,x
CC(C)(Oc1ccc(Cl)cc1)C(=O)Nc1cc(-c2nc3ncccc3o2)ccc1Cl,x,x,0.1,x
CN(C)c1ccc2c(c1)[C@H]1C[C@@H](CC(=O)N3CCc4ccccc4C3)O[C@@H](CO)[C@H]1O2,5.3,-46.8,-1.7,44.9
O=C(CSc1nc2ccc([N+](=O)[O-])cc2s1)Nc1cc(Cl)cc(Cl)c1,x,x,-0.2,x
COc1ccc(NC(=O)Nc2ccc3c(c2)C(=O)N([C@H](C)CO)C[C@H](C)[C@H](CN(C)S(=O)(=O)c2ccc(Cl)cc2)OCCCC[C@@H](C)O3)cc1,-0.1,-82.2*,0.0,33.1
CCCNC(=O)N1CC2(CN(C(=O)C3CCC3)C2)c2c([nH]c3cc(OC)ccc23)[C@@H]1CO,-1.4,-83.6*,x,x
C[C@@H]1CN([C@@H](C)CO)C(=O)c2cccc(NC(=O)c3nc4ccccc4s3)c2O[C@@H]1CN(C)Cc1ccc(C(=O)Nc2ccccc2N)cc1,-0.4,-90.9*,x,92.8
C[C@@H]1CN([C@@H](C)CO)C(=O)c2cccc(NC(=O)c3ccc(-c4nccs4)cc3)c2O[C@H]1CN(C)Cc1ccc(C(=O)Nc2ccccc2N)cc1,-0.7,-93.0*,x,81.9
COc1ccc2cc1/C=C\NC(=O)C(Cc1ccccc1)NC(=O)C1C(CCN1C(=O)C(NC(=O)C(C)N(C)C)C(C)C)O2 (stereo not given),x,x,0.2,x
C[C@@H]1CN([C@H](C)CO)C(=O)c2cccc(NC(=O)c3ccc(-c4nccs4)cc3)c2O[C@@H]1CN(C)Cc1ccc(C(=O)Nc2ccccc2N)cc1,-2.0,-90.9*,x,89.6
CCCN(C)C[C@@H]1OCCCC[C@H](C)Oc2ccc(NC(=O)Nc3ccc4c(c3)OCO4)cc2C(=O)N([C@H](C)CO)C[C@@H]1C,-3.0,-87.6*,x,50.5
CN(C)C(=O)c1cccc(-c2ccc3c(c2)[C@H]2[C@H](CCN2C(=O)C2CCCC2)[C@H](CO)N3)c1,5.0,-75.3,x,x
CCCN(C)C[C@@H]1OCCCC[C@H](C)Oc2ccc(NS(=O)(=O)c3ccc(C)cc3)cc2C(=O)N([C@@H](C)CO)C[C@H]1C,2.7,-93.9*,x,61.8
CSc1cccc(N2C(=S)NC3c4ccccc4OC24CCCC34)c1 (stereo not given),x,x,0.3,x
SMILES,KDM4C inh,Pf Dd2 inh,IDH1 R132H inh,Tcruzi prolif
OC[C@@H]1CC[C@@H]2O[C@H](CCc3ccc(C#Cc4ccccc4)cc3)[C@H](n3cc(-c4ccccc4)nn3)C[C@@H]2O1,x,-83.8*,x,x
COc1ccc(S(=O)(=O)Nc2ccc3c(c2)C(=O)N([C@@H](C)CO)C[C@H](C)[C@H](CN(C)C(=O)Nc2cccc4ccccc24)OCCCC[C@@H](C)O3)cc1,-1.3,-82.3*,-1.9,x
COc1ccc2c3c([nH]c2c1)[C@H](CO)NCC31CCN(C(=O)Nc2ccc3c(c2)OCO3)CC1,-1.9,-94.2*,x,x
Cc1cccc(S(=O)(=O)N2CCCCN3[C@H](CO)[C@@H](c4ccc(C#CC5CC5)cc4)[C@H]3C2)c1,-0.9,-32.3,x,93.7
C[C@@H]1CCCCO[C@@H](CN(C)Cc2ccc(Cl)c(Cl)c2)[C@H](C)CN([C@H](C)CO)C(=O)c2cc(NC(=O)C3CCCCC3)ccc2O1,2.2,-83.5*,-0.1,84.2
CC(C)NC(=O)Nc1cccc2c1O[C@@H](CN(C)CC1CCCCC1)[C@H](C)CN([C@@H](C)CO)C2=O,-2.1,-80.7*,0.7,x
COc1ccc2c3c([nH]c2c1)[C@H](CO)N(Cc1ccccc1)CC31CCN(S(=O)(=O)c2ccc(C)cc2)CC1,0.1,-54.0,x,x
O=C(NO)c1ccc(C(=O)N/N=C/Cc2ccccc2)cc1,x,x,0.4,x
C[C@H](CO)N1C[C@H](C)[C@@H](CN(C)Cc2cccnc2)Oc2cc(-c3ccccc3F)ccc2S1(=O)=O,2.9,-2.8,-0.3,95.0
C[C@@H]1CN([C@H](C)CO)C(=O)c2c(c3ccccc3n2C)-c2ccccc2CO[C@@H]1CN(C)C(=O)Nc1cccc(C(F)(F)F)c1,-0.3,-84.0*,x,x
O=C(c1cccc(F)c1)N1CC[C@H]2[C@H](CO)Nc3ccc(C#Cc4cccc(F)c4)cc3[C@H]21,-6.5,-83.7*,x,x
CSc1cccc(NC(=O)Cn2cc(Br)c([N+](=O)[O-])n2)c1,x,x,0.0,x
C[C@@H]1CCCCO[C@@H](CN(C)Cc2ccc(C(F)(F)F)cc2)[C@@H](C)CN([C@@H](C)CO)C(=O)c2cc(NS(=O)(=O)c3cccs3)ccc2O1,-1.9,-31.8,-5.4,93.3
Cc1ccc2nc(SCc3nc4ccccc4n3C)[nH]c2c1,x,x,-0.4,x
COc1ccc2c3c([nH]c2c1)[C@H](CO)N(S(=O)(=O)c1cn(C)cn1)CC31CCN(CC2CCCCC2)CC1,-1.5,-84.9*,x,x
O=C(NCC[C@H]1CC[C@@H](NC(=O)c2cccnc2)[C@@H](CO)O1)Nc1ccc(F)cc1,-1.2,-5.9,0.3,53.5
